Bioassay records as filed in PubChem BioAssay.
MEKK2mut PB1 HTS – signal of MEK5 binding to mutant human MEKK2 PB1 domain; bead flow cytometry, Alexa488-MEK5 binding to MEKK2 mutant; percent response, % at 10 µM; actives 0.35% (n = 290,000); in the data active = percent response above about 24%, passing the limit was not always enough
MEKK3 PB1 HTS – raises or lowers MEK5 binding to the human MEKK3 PB1 domain. Q99759. bead-based flow cytometry, Alexa488-MEK5 binding to MEKK3; actives lie on both sides; 0 = blocked by unlabeled MEK5, 100 = vehicle. binding response (% of control), % at 10 µM. actives 1.4% (n = 290,000);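 active = binding response more than 3 SD above or below the average of its plate-row segment, actives on both sides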;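 note: Alexa488 bead fluorescence after subtracting the streptavidin-only scavenger bead signal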
Target sequence (Q99759 whole entry, looked up, the tested form may be a part): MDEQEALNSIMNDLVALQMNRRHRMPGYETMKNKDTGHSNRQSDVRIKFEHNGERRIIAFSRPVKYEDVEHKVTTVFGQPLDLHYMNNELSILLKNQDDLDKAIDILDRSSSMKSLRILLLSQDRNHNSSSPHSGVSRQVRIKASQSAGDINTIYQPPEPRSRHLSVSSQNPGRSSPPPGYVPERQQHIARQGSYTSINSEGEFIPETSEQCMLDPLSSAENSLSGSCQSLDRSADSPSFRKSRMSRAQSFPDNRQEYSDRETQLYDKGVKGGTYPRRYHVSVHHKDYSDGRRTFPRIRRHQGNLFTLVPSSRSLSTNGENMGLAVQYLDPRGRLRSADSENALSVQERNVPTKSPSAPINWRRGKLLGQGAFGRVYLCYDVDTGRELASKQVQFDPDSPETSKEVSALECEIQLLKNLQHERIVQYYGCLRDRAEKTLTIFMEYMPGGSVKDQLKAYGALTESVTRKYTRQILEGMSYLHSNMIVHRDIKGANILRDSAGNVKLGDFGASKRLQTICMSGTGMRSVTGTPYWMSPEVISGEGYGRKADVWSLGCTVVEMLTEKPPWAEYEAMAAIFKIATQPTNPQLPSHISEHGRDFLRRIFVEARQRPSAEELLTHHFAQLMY
MEKK2 WT-MEK5 – raises or lowers MEK5 binding to wildtype human MEKK2 PB1 domain; Q9Y2U5; bead flow cytometry, Alexa488-MEK5 binding to MEKK2 WT; actives lie on both sides; binding response (% of control), % at 10 µM; actives 1.1% (n = 290,000); AID 1531; in the data active = binding response below about 67% or above about 130%
PREPL inhibitor – inhibitors of human prolyl oligopeptidase-like enzyme PREPL. Q4J6C6. recombinant PREPL, fluorescence polarization activity-based probe. inhibition, % at 5.96 µM. actives 0.68% (n = 320,000). AID 2751; in the data active = inhibition above about 43%;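 note: 0% = enzyme with DMSO and 100% = wells lacking enzyme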
UBC13 polyUb – human UBC13 polyubiquitination inhibition. UBC13 polyubiquitin chain formation, TR-FRET. inhibition, % at 20 µM. actives 0.47% (n = 330,000); in the data active = inhibition above about 45%, passing the limit was not always enough
Apaf-1 inh – inhibitors of human Apaf-1 apoptosome | inhibition, % at 20 µM | actives 0.71% (n = 330,000) | reconstituted apoptosome caspase-3 activity, DEVD-Rh110 fluorescence | O14727; active = inhibition of at least 40% at 20 µM;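 note: plate controls were DMSO wells for no effect and DEVD-CHO caspase inhibitor wells for full effect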
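System – cell-free apoptosome with Apaf-1, procaspase-3 and caspase-9 · Buffer or medium – pH 7.5 Hepes buffer with CHAPS, BSA, DTT · Also added – cytochrome c with DEVD-Rh110 · Times – 30 min compound preincubation, 50 min activation, room temperature · Technique – Rh110 fluorescence intensity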
Numbers without * were called inactive; · = no result shown; [ ] = remark or other dose. Shown are actives, neighbours in structure and some others; about 3.1% of the full set was active somewhere.

SMILES | MEKK2mut PB1 HTS | MEKK3 PB1 HTS | MEKK2 WT-MEK5 | PREPL inhibitor | UBC13 polyUb | Apaf-1 inh
Cc1c(C)n(C)c2ccc(C(=O)NCCCN(C)C3CCCCC3)cc12 | 12 | 101 | 145* | 29 | 8 | 8
Cc1cc2cc(CNS(=O)(=O)c3ccc4ccccc4c3)ccc2n1C | 2 | 100 | 96 | -5 | -9 | 16
Cc1ccc(NC(=S)N(CCCN2CCCC2)Cc2cccn2Cc2ccc(Cl)cc2)cc1C | 74* | 108 | 228* | -5 | 21 | 11
O=C(Cn1cnc(S(=O)(=O)N2CCOCC2)c1)Nc1ccc(OC(F)(F)F)cc1 | 2 | 101 | 97 | -3 | -9 | 13
COc1ccc(C(CNC(=O)c2cc3c(s2)CCC(C)C3)N2CCOCC2)cc1 (centres undefined) | · | · | · | -6 | -17 | 18
Cc1ccc2cc(C(c3nnnn3CC3CCCO3)N3CCc4ccccc4C3)c(=O)[nH]c2c1 (centres undefined) | -2 | 96 | 93 | 19 | -20 | 87*
CCCN1CCC(NCc2cn(C)nc2-c2ccc(Oc3ccccc3)cc2)CC1 | 8 | 110 | 120 | 35 | 10 | -19
COC(=O)c1cn[nH]c1NC(=S)Nc1ccc(Cl)c(Cl)c1 | -1 | 102 | 101 | -16 | 5 | -6
CC(C)CC(=O)Nc1nc2ccc(S(C)(=O)=O)cc2s1 | 1 | 98 | -11* | -7 | -17 | -6
O=C(Nc1ccccc1N1CCCCC1)c1ccc(-c2ccc(Cl)cc2)o1 | 0 | 141* | 106 | 3 | -4 | 24
Cc1ccn2c(C=O)c(-c3ccc(F)cc3)c(C=O)c2c1 | 13 | 93 | -3.0* | 11 | -6 | 10
COc1ccc(OC)c2sc(N(CCN(C)C)C(=O)c3ccc4ccccc4c3)nc12 | 11 | 105 | 134 | 18 | 29 | 22
O=[N+]([O-])c1ccc(Nc2nc(N/N=C/c3cccc(F)c3)nc(N3CCCC3)n2)cc1 | 2 | 87 | 114 | 47* | -24 | -3
COCCCN(C(=O)CSCc1c(C)noc1C)c1c(N)n(Cc2ccccc2)c(=O)[nH]c1=O | · | · | · | 2 | 1 | 8
CC(C)c1ccc(/C=N/NC(=O)c2ccc(-n3cnnn3)cc2)cc1 | · | · | · | · | -2 | 6
N=c1n(Cc2ccccc2)c2ccccc2n1CC(O)c1ccccc1 (centres undefined) | 1 | 99 | 102 | 43* | 12 | -4
Cc1ccc(NC(=S)Nc2cccc3ccccc23)cc1F | 3 | 98 | 102 | 11 | -48 | 89*
Cc1ccc(-n2c(N)c(C(=O)Nc3c(C)n(C)n(-c4ccccc4)c3=O)c3nc4ccccc4nc32)cc1C | -13 | 97 | 88 | 43* | -18 | 42*
CC(C)CNC(=O)c1cc([N+](=O)[O-])ccc1N1CCOCC1 | 1 | 101 | 95 | 0 | -3 | -15
CCn1cc(S(=O)(=O)c2ccc(Cl)cc2)c(=O)c2cc(OC)ccc21 | -1 | 102 | 98 | -1 | -1 | -11
CCOc1ccc(N(C(=O)c2snc(C(N)=O)c2N)C(C(=O)NCC2CCCO2)c2ccco2)cc1 (centres undefined) | 3 | 101 | 102 | 5 | 79* | 7
CC(Cc1ccccc1)NC(=O)CCCN1C(=O)c2ccccc2C1=O (centres undefined) | 6 | 106 | 104 | 0 | -4 | 2
CCOc1ccc(NC(=O)CN(C)C(=O)CCNC(=O)c2ccco2)cc1OCC | · | · | · | 11 | 2 | -5
COc1ccc(CCNC(=O)CN2c3cccc4cccc(c34)S2(=O)=O)cc1OC | -4 | 98 | 97 | 1 | 4 | 6
CC(=O)Nc1ccc(NC(=O)CSc2ncc(C(=O)Nc3ccccc3)c(=O)n2C)cc1 | · | · | · | 4 | 69* | 7
O=C(COC(=O)/C=C/c1ccccc1[N+](=O)[O-])Nc1ccc2[nH]c(=O)[nH]c2c1 | · | · | · | 39 | -7 | -18
CCOc1ccc2nc(N(CCN(CC)CC)C(=O)/C=C/c3cccs3)sc2c1 | 16 | 109 | 157* | 3 | 6 | 19
CCOC(=O)Cn1nc(C)c2c1CCCC2=O | 3 | 100 | 104 | 18 | 1 | -7
CCCCc1ccc(NC(=S)Nc2ccc(Nc3ccc(OC)cc3)cc2)cc1 | 10 | 104 | 129 | 47* | -6 | -5
